B1: Osa-1-4 twister ribozyme (parent)
chain: CCGCCUAACACUGCCAAUGCCGGUCCCAAGCCCGGAUAAAAGUGGAGGGGGCGG

Variants of: B1
Assay: self-cleavage, relative activity (ratio to wild type); higher = more cleavage; co-transcriptional
How it was run: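 Relative activity is the fraction cleaved divided by that of the wild-type ribozyme. The library came from a DNA template for a 54-nucleotide Oryza sativa twister ribozyme, doped at the 48 positions downstream of the cleavage site with 97 % wild-type base and 1 % of each other base. After 2 h of in vitro transcription at 37 °C with co-transcriptional self-cleavage, the RNA was reverse-transcribed with a template-switching oligonucleotide, amplified by PCR and deep-sequenced, and reads with or without upstream sequence gave the cleavage status.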

Variant	self-cleavage
A10C G22A	0.05
A10C G22U	0.03
A10C G22C	0.02
A10C U24A	0.02
A10C U24G	0.02
A10C U24C	0.04
A10G A17U	0.85
A10G A17C	0.44
A10G A17G	0.64
A10C A28G	0.03
A10C A28U	0.05
A10C A28C	0.08
A10C C9U	0.06
A10C C9G	0.07
A10C C9A	0.43
C9U G19A	0.26
C9U G19C	0.05
C9U G19U	0.08
A10G G13C	0.03
A10G G13A	0.08
A10G G13U	0.04
C9U G45U	0.04
C9U G45A	0.06
C9U G45C	0.03

Variant	self-cleavage
C9U G22C	0.03
C9U G22A	0.68
C9U G22U	0.26
C9U G44C	0.67
C9U G44U	0.69
C9U G44A	0.76
A10C G44A	0.06
A10C G44U	0.22
A10C G44C	0.16
C9U	0.78
A10G C26U	0.5
A10G C26A	0.04
A10G C26G	0.18
C9U U37C	0.82
C9U U37A	0.4
C9U U37G	0.85
A10C G47A	0.02
A10C G47C	0.02
A10C G47U	0.03
A10G G42C	0.12
A10G G42A	0.22
A10G G42U	0.06
C9U G54U	0.72
C9U G54A	0.69

Variant	self-cleavage
C9U G54C	0.71
C9G U24G	0.04
A10G C15A	0.17
A10G C15G	0.2
A10G C15U	0.14
A10C A41U	0.06
A10C A41G	0.11
A10C A41C	0.05
A10G G19U	0.13
A10G G19C	0.09
A10G G19A	0.28
A10G C9G	0.41
A10G C9U	0.77
A10G C9A	0.57
A10G A8U	0.12
A10G A8C	0.13
A10G A8G	0.49
A10C C27A	0.06
A10C C27U	0.02
A10C C27G	0.02
A10G A40G	0.34
A10G A40C	0.08
A10G A40U	0.27
A10G C20U	0.81

Variant	self-cleavage
A10G C20A	0.78
A10G C20G	0.09
C9U G49A	0.06
C9U G49C	0.04
C9U G49U	0.05
A10G C11A	0.38
A10G C11G	0.12
A10G C11U	0.8
A10C A39U	0.05
A10C A39C	0.05
A10C A39G	0.06
C9U U24G	0.01
C9U U24C	0.06
C9U U24A	0.06
C9U G35A	0.53
C9U G35C	0.21
C9U G35U	0.59
A10C G54A	0.17
A10C G54U	0.3
A10C G54C	0.14
A10G	0.91
A10C	0.12
A10C C15A	0.08
A10C C15U	0.04

Variant	self-cleavage
A10C C15G	0.04
A10C C20G	0.03
A10C C20U	0.08
A10C C20A	0.08
A10G A16C	0.27
A10G A16G	0.89
A10G A16U	0.61
A10G G48A	0.07
A10G G48C	0.06
A10G G48U	0.06
A10G A38C	0.91
A10G A38G	0.88
A10G A38U	0.8
A10C U18C	0.07
A10C U18A	0.08
A10C U18G	0.24
A10G A28U	0.43
A10G A28C	0.63
A10G A28G	0.15
A10C G19U	0.03
A10C G19A	0.04
A10C G19C	0.02
A10C A38U	0.08
A10C A38G	0.08

Variant	self-cleavage
A10C A38C	0.07
A10G G35U	0.4
A10G G35A	0.41
A10G G35C	0.13
A10C G34C	0.03
A10C G34A	0.04
A10C G34U	0.05
C9U G42A	0.09
C9U G42C	0.04
C9U G42U	0.04
C9U G13C	0.01
C9U G13A	0.04
C9U G13U	0.01
A10G G45U	0.1
A10G G45C	0.06
A10G G45A	0.17
A10C C32G	0.02
A10C C32U	0.02
A10C C32A	0.02
A10G C21A	0.33
A10G C21U	0.89
A10G C21G	0.08
A10C A29U	0.02
A10C A29C	0.02

Variant	self-cleavage
A10C A29G	0.03
A10C G48U	0.02
A10C G48A	0.02
A10C G48C	0.02
A10G C31U	0.36
A10G C31A	0.05
A10G C31G	0.1
A10G C52A	0.92
A10G C52G	0.75
A10G C52U	0.95
A10G A46U	0.11
A10G A46G	0.08
A10G A46C	0.06
A10C A36G	0.11
A10C A36C	0.03
A10C A36U	0.09
A10C C31A	0.02
A10C C31G	0.03
A10C C31U	0.03
A10G C27G	0.07
A10G C27U	0.1
A10G C27A	0.12
A10C G30C	0.01

— the RNAGym collection of RNA variant scans (doi:10.1002/anie.201605470)
